According to ChEMBL document CHEMBL4219118, “Cathepsin B inhibitors: Further exploration of the nitroxoline core” (Bioorg Med Chem Lett, 2018):

Tests used:
[1] = target: T1, Cathepsin B (Homo sapiens, UniProt P07858); experiment: Inhibition of recombinant human cathepsin B endopeptidase activity assessed as inhibitory constant for enzyme-substrate-inhibitor complex using Z-Arg-Arg-AMC as substrate in presence of pH 6 phosphate buffer by fluorescence assay
[2] = target: T1, Cathepsin B; experiment: Inhibition of recombinant human cathepsin B exopeptidase activity assessed as inhibitory constant for enzyme-substrate-inhibitor complex using Abz-Gly-Ile-Val-Arg-Ala-Lys(Dnp)-OH as substrate in presence of pH 5 acetate buffer by fluorescence assay
[3] = target: T1, Cathepsin B; experiment: Inhibition of recombinant human cathepsin B endopeptidase activity assessed as inhibitory constant for enzyme-inhibitor complex using Z-Arg-Arg-AMC as substrate in presence of pH 4.5 acetate buffer by fluorescence assay
In short: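 Recombinant cathepsin B endopeptidase activity assayed with the small substrate Z-Arg-Arg-AMC at pH 4.5. Acidic conditions chosen to shift the enzyme toward the closed (exopeptidase) conformation. Ki reported.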

[4] = target: T1, Cathepsin B; experiment: Inhibition of recombinant human cathepsin B exopeptidase activity assessed as inhibitory constant for enzyme-inhibitor complex using Abz-Gly-Ile-Val-Arg-Ala-Lys(Dnp)-OH as substrate in presence of pH 5 acetate buffer by fluorescence assay
[5] = target: T1, Cathepsin B; experiment: Non-competitive inhibition of recombinant human cathepsin B endopeptidase activity assessed as inhibitory constant for enzyme-substrate-inhibitor complex using Z-Arg-Arg-AMC as substrate in presence of pH 6 phosphate buffer by fluorescence assay
[6] = target: T1, Cathepsin B; experiment: Non-competitive inhibition of recombinant human cathepsin B endopeptidase activity assessed as inhibitory constant for enzyme-inhibitor complex using Z-Arg-Arg-AMC as substrate in presence of pH 6 phosphate buffer by fluorescence assay
[7] = target: T1, Cathepsin B; experiment: Non-competitive inhibition of recombinant human cathepsin B exopeptidase activity assessed as inhibitory constant for enzyme-substrate-inhibitor complex using Abz-Gly-Ile-Val-Arg-Ala-Lys(Dnp)-OH as substrate in presence of pH 5 acetate buffer by fluorescence assay
[8] = target: T1, Cathepsin B; experiment: Non-competitive inhibition of recombinant human cathepsin B exopeptidase activity assessed as inhibitory constant for enzyme-inhibitor complex using Abz-Gly-Ile-Val-Arg-Ala-Lys(Dnp)-OH as substrate in presence of pH 5 acetate buffer by fluorescence assay

Row | Ki [1] | Ki [2] | Ki [3] | Ki [4] | Ki [5] | Ki [6] | Ki [7] | Ki [8] | Structure (SMILES)
1 | Not Active | Not Active | Not Active | Not Active |  |  |  |  | N#CCN(Cc1ccccc1)Cc1cc([N+](=O)[O-])ccc1O
2 | Not Active | Not Active | Not Active | Not Active |  |  |  |  | Cc1ccc([N+](=O)[O-])c2cccnc12
3 | Not Active | Not Active | Not Active | Not Active |  |  |  |  | COCCN(CC1CCN(Cc2nc3ccccc3o2)CC1)C(=O)c1cc([N+](=O)[O-])c2cccnc2c1O
4 | Not Active | Not Active | Not Active | Not Active |  |  |  |  | CC(=O)c1ccc(-c2ccc(-c3ccc([N+](=O)[O-])c4cccnc34)s2)cc1
5 | Not Active | Not Active | Not Active | Not Active |  |  |  |  | CN(CC#N)Cc1ccc2c([N+](=O)[O-])ccc(O)c2n1
6 | Not Active | Not Active | Not Active | Not Active |  |  |  |  | CC1CCN(Cc2cc([N+](=O)[O-])ccc2O)CC1
7 |  |  |  |  | 202 µM | 202 µM | 329 µM | 329 µM | Nc1ccc2c([N+](=O)[O-])ccc(O)c2n1
8 | Not Active | Not Active | Not Active | Not Active |  |  |  |  | O=[N+]([O-])c1ccc(O)c(CN2CCCCC2)c1
9 | Not Active | Not Active | Not Active | Not Active |  |  |  |  | CC(=O)c1ccc(-c2ccc(-c3ccc([N+](=O)[O-])c4cccnc34)n2C)cc1
10 | Not Active | Not Active | Not Active | Not Active |  |  |  |  | CN(CC#N)Cc1cc([N+](=O)[O-])ccc1O
11 | Not Active | Not Active | Not Active | Not Active |  |  |  |  | O=C(O)c1ccc2c([N+](=O)[O-])cc([N+](=O)[O-])c(O)c2n1
12 | Not Active | Not Active | Not Active | Not Active |  |  |  |  | O=[N+]([O-])c1cccc(-c2ccc([N+](=O)[O-])c3cccnc23)c1
13 | Not Active | Not Active | Not Active | Not Active |  |  |  |  | Cc1cccc(-c2ccc([N+](=O)[O-])c3cccnc23)c1
14 | Not Active | Not Active | Not Active | Not Active |  |  |  |  | O=[N+]([O-])c1ccc(-c2cc3ccccc3o2)c2ncccc12
15 | Not Active | Not Active | Not Active | Not Active |  |  |  |  | O=[N+]([O-])c1ccc(-c2ccsc2)c2ncccc12
16 |  |  |  |  | 136 µM | 136 µM | 122 µM | 122 µM | O=C(c1cc([N+](=O)[O-])c2cccnc2c1O)N1CCOCC1
17 | Not Active | Not Active | Not Active | Not Active |  |  |  |  | O=[N+]([O-])c1ccc(-c2ccoc2)c2ncccc12
18 | Not Active | Not Active | Not Active | Not Active |  |  |  |  | O=[N+]([O-])c1ccc(Br)c2ncccc12
19 | Not Active | Not Active | Not Active | Not Active |  |  |  |  | CC1CCN(C(=O)c2cc([N+](=O)[O-])ccc2O)CC1
20 | Not Active | Not Active | Not Active | Not Active |  |  |  |  | Cc1ccc(-c2ccc([N+](=O)[O-])c3cccnc23)cc1
21 | Not Active | Not Active | Not Active | Not Active |  |  |  |  | CC(=O)c1ccc(-c2c(-c3ccc([N+](=O)[O-])c4cccnc34)oc3ccccc23)cc1
22 | Not Active | Not Active | Not Active | Not Active |  |  |  |  | CN(CC#N)C(=O)c1cc([N+](=O)[O-])ccc1O
23 | Not Active | Not Active | Not Active | Not Active |  |  |  |  | O=[N+]([O-])c1ccc(-c2ccco2)c2ncccc12

Row | Ki [1] | Ki [2] | Ki [3] | Ki [4] | Ki [5] | Ki [6] | Ki [7] | Ki [8] | Structure (SMILES)
24 | Not Active | Not Active | Not Active | Not Active |  |  |  |  | O=[N+]([O-])c1ccc(-c2ccccc2)c2ncccc12
25 | Not Active | Not Active | Not Active | Not Active |  |  |  |  | O=[N+]([O-])c1ccc(-c2c(-c3ccc([N+](=O)[O-])c4cccnc34)oc3ccccc23)cc1
26 |  |  |  |  | 185 µM | 185 µM | 121 µM | 121 µM | CN(CC#N)C(=O)c1cc([N+](=O)[O-])c2cccnc2c1O
27 | Not Active | Not Active | Not Active | Not Active |  |  |  |  | N#CC1(NCc2cc([N+](=O)[O-])ccc2O)CC1
28 | Not Active | Not Active | Not Active | Not Active |  |  |  |  | Cc1ccc(-c2ccc([N+](=O)[O-])c3cccnc23)s1
29 | Not Active | Not Active | Not Active | Not Active |  |  |  |  | O=C(NCC1CCN(C2Cc3ccccc3C2)CC1)c1cc([N+](=O)[O-])c2cccnc2c1O
30 | Not Active | Not Active | Not Active | Not Active |  |  |  |  | O=C(O)c1ccc([N+](=O)[O-])c2cccnc12
31 | Not Active | Not Active | Not Active | Not Active |  |  |  |  | O=[N+]([O-])c1ccc(-c2cc3ccccc3s2)c2ncccc12
32 |  |  |  |  | 333 µM | 333 µM | 224 µM | 224 µM | Cn1cccc1-c1ccc([N+](=O)[O-])c2cccnc12
33 | Not Active | Not Active | Not Active | Not Active |  |  |  |  | O=C(c1cc([N+](=O)[O-])ccc1O)N1CCCCC1
34 | Not Active | Not Active | Not Active | Not Active |  |  |  |  | N#Cc1ccc(-c2ccc([N+](=O)[O-])c3cccnc23)cc1
35 |  |  |  |  | 342 µM | 342 µM | 96 µM | 96 µM | N#CCN(Cc1ccccc1)C(=O)c1cc([N+](=O)[O-])ccc1O
36 | Not Active | Not Active | Not Active | Not Active |  |  |  |  | N#CCNCc1cc([N+](=O)[O-])ccc1O
37 | Not Active | Not Active | Not Active | Not Active |  |  |  |  | O=C(NCC1CCN(Cc2nc3ccccc3s2)CC1)c1cc([N+](=O)[O-])c2cccnc2c1O
38 | Not Active | Not Active | Not Active | Not Active |  |  |  |  | N#Cc1ccc(-c2ccc(-c3ccc([N+](=O)[O-])c4cccnc34)o2)cc1
39 |  |  |  |  | 212 µM | 212 µM | 97 µM | 97 µM | O=[N+]([O-])c1ccc(O)c(CN2CCOCC2)c1
40 |  |  |  |  | 271 µM | 271 µM | 168 µM | 168 µM | N#CCNC(=O)c1cc([N+](=O)[O-])ccc1O
41 | Not Active | Not Active | Not Active | Not Active |  |  |  |  | NC(=O)c1ccc([N+](=O)[O-])c2cccnc12
42 |  |  |  |  | 237 µM | 237 µM | 176 µM | 176 µM | O=C(c1cc([N+](=O)[O-])ccc1O)N1CCOCC1
43 |  |  |  |  | 139 µM | 139 µM | 240 µM | 240 µM | O=C(O)c1ccc2c([N+](=O)[O-])ccc(O)c2n1
44 | Not Active | Not Active | Not Active | Not Active |  |  |  |  | O=[N+]([O-])c1ccc(-c2ccc[nH]2)c2ncccc12
45 | Not Active | Not Active | Not Active | Not Active |  |  |  |  | O=[N+]([O-])c1ccc(-c2occc2-c2ccc([N+](=O)[O-])c3cccnc23)cc1

Row | Structure (SMILES) | Ki [1] | Ki [2] | Ki [3] | Ki [4] | Ki [5] | Ki [6] | Ki [7] | Ki [8]
46 | N#Cc1ccc([N+](=O)[O-])c2cccnc12 | Not Active | Not Active | Not Active | Not Active |  |  |  | 
47 | Cc1ccc2c([N+](=O)[O-])cc([N+](=O)[O-])c(O)c2n1 | Not Active | Not Active | Not Active | Not Active |  |  |  | 
